From PubChem
FXIIa inh: human FXIIa protease inhibitors, primary screen, biochemical, 1536-well; Coagulation factor XII (Homo sapiens), P00748; purified FXIIa, Boc-QGR-AMC fluorogenic substrate, 2 h; inhibition, % at 5 µM; actives 0.3% (n = 220,000); in the data active = inhibition above about 40%;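 note: 0% = enzyme with no compound and 100% = blank without enzyme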
Target sequence (P00748 20-372 limits assumed): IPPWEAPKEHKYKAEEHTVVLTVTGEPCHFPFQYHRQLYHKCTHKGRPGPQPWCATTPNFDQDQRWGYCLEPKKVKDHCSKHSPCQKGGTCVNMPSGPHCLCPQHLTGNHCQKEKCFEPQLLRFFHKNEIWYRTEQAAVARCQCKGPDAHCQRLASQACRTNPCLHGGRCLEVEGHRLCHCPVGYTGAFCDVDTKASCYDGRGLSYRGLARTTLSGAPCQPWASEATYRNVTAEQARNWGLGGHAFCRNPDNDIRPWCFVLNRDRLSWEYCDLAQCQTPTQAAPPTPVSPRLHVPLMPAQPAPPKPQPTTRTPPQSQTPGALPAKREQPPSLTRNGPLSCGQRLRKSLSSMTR
Target sequence (P00748 373-615 limits assumed): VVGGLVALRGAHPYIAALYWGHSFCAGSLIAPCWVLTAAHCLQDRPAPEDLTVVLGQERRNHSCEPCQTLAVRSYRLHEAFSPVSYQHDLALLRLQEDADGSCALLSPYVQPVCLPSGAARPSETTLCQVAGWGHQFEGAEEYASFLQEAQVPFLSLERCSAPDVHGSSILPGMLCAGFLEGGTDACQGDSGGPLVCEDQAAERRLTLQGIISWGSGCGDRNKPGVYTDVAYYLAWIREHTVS
FXIa inh 1536: human FXIa protease inhibitors, primary screen, biochemical, 1536-well | Coagulation factor XI (Homo sapiens), P03951 | AID 798, 2007 | inhibition, % at 5 µM | purified FXIa, Boc-Glu-Ala-Arg-AMC fluorogenic substrate | actives 0.14% (n = 220,000);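 active = inhibition of at least 40%; inactive = inhibition below 40%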;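 note: fluorescence of freed AMC excited at 355 nm; 0% = enzyme without compound and 100% = no enzyme blank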
Thrombin inh: human alpha-thrombin inhibitors, primary screen, counter-screen for coagulation protease inhibitor project, biochemical, 1536-well, fluorogenic AMC substrate; inhibition, % at 5 µM; Boc-VPR-AMC fluorogenic substrate cleavage; actives 0.26% (n = 220,000);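 active = inhibition at or above 40%; inactive = inhibition below 40%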;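 note: 0% = enzyme with no compound and 100% = wells without enzyme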
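Material: human alpha-thrombin enzyme / Medium: pH 7.5 Tris (50 mM) with NaCl 150 mM, Tween 20 0.05% / Compound: single-point dosing at 5 µM, 0.2% DMSO / Incubation: enzyme reaction carried out at room temperature / Detection: AMC fluorescence, 355/460 nm / Read-out basis: percent inhibition scaled between no-compound controls and no-enzyme blanks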
hK5 inh: human KLK5 protease inhibitors, primary screen, biochemical, 1536-well | Kallikrein-5 (Homo sapiens), Q9Y337 | recombinant hK5, fluorogenic AMC substrate cleavage | inhibition, % at 5 µM | actives 0.59% (n = 210,000);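 active = inhibition of 40% or more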;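 note: 0% = enzyme controls without compound and 100% = no-enzyme blanks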
* hit, by the source's call; . = no result shown. In the library only some 1% were active in any assay of this set; here they are far more common.

SMILES | FXIIa inh | FXIa inh 1536 | Thrombin inh | hK5 inh
OCc1nc2ccccc2n1/N=C/c1cccs1 | 17 | 16 | 15 | 43*
CN(C)S(=O)(=O)Oc1cc(Cl)ccc1C(=O)Nc1ccc(F)cc1F | 6 | -2 | 2 | -4
COc1cc(COCC(O)CN2CCOCC2)cc(OC)c1OC (stereo not given) | 45* | 9 | -8 | -7
Cc1cc(C)c(S(=O)(=O)n2c([N+](=O)[O-])cnc2C)c(C)c1 | 12 | 9 | 0 | -11
O=[N+]([O-])c1cncc([N+](=O)[O-])c1Nc1ccccc1Cl | 44* | 30 | 12 | 16
O=C(CSc1nc2ccccc2o1)c1cc2ccccc2oc1=O | 13 | 6 | 81* | 30
CN(Cc1cc2ccccc2[nH]c1=O)S(C)(=O)=O | 1 | -7 | -4 | 47*
C=C(C)CNC(=S)N/N=C(\C)c1cccc(NC(C)=O)c1 | 34 | 49* | 11 | 75*
COc1ccc(N(C(=O)c2ccco2)S(=O)(=O)c2ccccc2)cc1 | 16 | 10 | 58* | -4
Cc1cc(=O)oc2cc(OC(=O)CCN3C(=O)c4ccccc4C3=O)ccc12 | 63* | -14 | 8 | -25
COc1ccc(/C(O)=C/c2nc3ccc(C(=O)NCCc4cccc(C)c4)cc3[nH]c2=O)cc1OC | -6 | -2 | -6 | -6
Cc1nn(-c2ccccc2)c(N)c1C(O)(CC(=O)C(F)(F)F)C(F)(F)F (stereo not given) | 6 | 7 | -3 | -20
CC(=O)C1=C(C)OC(N)=C(C#N)C1c1ccncc1 (stereo not given) | 7 | -22 | -4 | 1
Clc1ccc(-c2csc(-c3cccnc3)n2)s1 | 9 | 0 | -16 | 3
O=C(COC(=O)c1ncc(Cl)c(Cl)c1Cl)Nc1ccccc1OC(F)F | 1 | -4 | -5 | -3
COc1ccccc1C1C(C(N)=O)=C(C)Nc2nc(-c3ccccc3Cl)nn21 (stereo not given) | 15 | 2 | -2 | -9
CN(C)C(=O)CSC1c2ccccc2C(=O)N1c1ccccc1 (stereo not given) | 11 | 3 | 7 | 78*
CCN(CC)c1ccc(/C=C/C(=O)C2C(=O)C=C(C)OC2=O)cc1 (stereo not given) | 2 | -4 | 0 | -19
Cc1cc(C(=O)N/N=C/c2c(C)nn(-c3ccccc3)c2C)n[nH]1 | 34 | 26 | 17 | 89*
O=C(O)[C@@H](c1ccccc1)N1Cc2ccccc2C1=O | 13 | 7 | 1 | 49*
CCOC(=O)N1CCN(C(=O)C2CCCN(S(=O)(=O)c3cc(C)ccc3OC)C2)CC1 (stereo not given) | 0 | 1 | 104* | 40*
COc1ccc(-c2ccc(CCC(=O)O)n2-c2ccccc2O)cc1 | 17 | 5 | 59* | 16
CCCOc1cccc(C(=O)N(Cc2ccco2)C2CCS(=O)(=O)C2)c1 (stereo not given) | 15 | 9 | 57* | 22
O=c1c2[nH]c3cccc(Cl)c3c2ncn1CC1CCCO1 (stereo not given) | 11 | 2 | 2 | 1
N#Cc1ccccc1NC(=O)COC(=O)COc1ccccc1[N+](=O)[O-] | 14 | 3 | 42* | 2
SMILES | FXIIa inh | FXIa inh 1536 | Thrombin inh | hK5 inh
O=C(Cn1nc(C(F)F)cc1C(F)F)NNC(=S)Nc1ccc(F)cc1 | -17 | -4 | 50* | -223
Cc1cc(C)nc(NC(=O)C2c3ccccc3Oc3ccccc32)n1 | 10 | -5 | -7 | -2
C=CCn1c(O)c(N=NC(=S)Nc2ccccc2F)c2cc(S(=O)(=O)N3CCOCC3)ccc21 | 55* | 35 | -2 | 20
CCC(=O)N1CCc2cc(S(=O)(=O)CCC(=O)NCc3ccc4c(c3)OCO4)ccc21 | 15 | 15 | 2 | 41*
Cc1ccccc1C(=O)NNC(=S)NC(=O)COc1ccccc1 | 27 | 18 | 0 | -176
CCc1cccc(CC)c1N(COC)C(=O)Cn1c(CO)nc2ccccc21 | 43* | 8 | -1 | 4
COC(=O)c1ccc(CN2C(=O)NC3(CCC(C)CC3)C2=O)cc1 (stereo not given) | . | -6 | -4 | -4
Cc1cc(S(N)(=O)=O)c(N)c(S(N)(=O)=O)c1 | 2 | -9 | -2 | -9
COc1ccc(N2CC(C(=O)Nc3nnc(SCC(=O)c4ccccc4)s3)CC2=O)cc1 (stereo not given) | 15 | 11 | 24 | 63*
CCOC(=O)C1(Cc2cccc(OC)c2)CCN(Cc2cccnc2)CC1 | 4 | -5 | -3 | -5
Cc1ccc(C)c2[nH]c(=O)c(CN(Cc3nnnn3C3CCCCC3)CC3CCCO3)cc12 (stereo not given) | 41* | 6 | -8 | -10
Cc1c(NS(=O)(=O)c2ccc(Cl)c(C(=O)OCC(=O)NCc3ccco3)c2)c(=O)n(-c2ccccc2)n1C | 17 | 19 | 46* | 24
Cc1nn(CCc2nn[nH]n2)c2nc(-c3ccc(Br)cc3)cc(C(F)(F)F)c12 | 41* | 27 | 9 | 31
Cc1ccc(C(=O)NCc2nnc(SCC(=O)NC(C)c3ccccc3)n2C)cc1 (stereo not given) | 5 | 5 | 1 | 1
Cc1c(Cl)cnc(NC(=O)COC(=O)c2ccc3c(c2)OCO3)c1Cl | 13 | 10 | 27 | 41*
N#Cc1sc2nc(-c3ccccc3)cc(C(F)(F)F)c2c1N | 23 | 26 | 50* | 24
CC(=O)Nc1nonc1NC(=O)CSc1ccccn1 | 70* | 11 | 0 | 4
Cc1nc(NCCc2ccc(F)cc2)c(C#N)c(C)c1[N+](=O)[O-] | 4 | -2 | -13 | -8
CCCOP(=O)(c1ccc(N(C)C)cc1)C(O)c1ccncc1 (stereo not given) | 15 | 11 | 66* | 15
CC(C)(C)NC(=O)C(c1ccco1)N(Cc1ccc(F)cc1)C(=O)c1snc(C(N)=O)c1N (stereo not given) | 4 | -5 | -4 | -32
COC(=O)C1=C(C)Nc2c(c(=O)n(C)c(=O)n2C)C1c1ccncc1 (stereo not given) | 6 | 7 | 0 | -5
Cc1cc(NC(=O)CCN2C(=O)/C(=C/c3ccccc3F)SC2=S)no1 | 95* | 2 | -8 | -1
COc1ccc(-c2ccc(SCC(=O)c3ccccc3)nn2)cc1OC | 7 | 0 | -3 | -5
Cc1cc(C)nc(SCC(=O)c2cc3ccccc3oc2=O)n1 | -2 | 4 | -6 | -13
O=C(Nc1ccc2c(c1)OCO2)N1CCCC1 | 5 | -4 | 4 | -26
COc1ccccc1NC(=O)c1ccc(CSc2ncccn2)cc1 | 3 | -6 | 3 | 5
C=CCSc1nc(C)c(CC=C)c(=O)[nH]1 | 53* | 30 | 0 | 2
O=C(NCCN1CCc2ccccc2C1)C1CC(=O)N(C2CCCC2)C1 (stereo not given) | 73* | 5 | 0 | 2
